Screening data from PubChem.
UHRF1 binding – human UHRF1 methylated DNA binding inhibitors; Q96T88; UHRF1 binding to methylated oligo, TR-FRET; inhibition, % at 4.4 µM; actives 0.75% (n = 370,000); AID 687016; in the data active means inhibition above about 21%;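 further: UHRF1 SRA domain binding a hemimethylated CpG hairpin DNA probe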
TDP2 inh – TDP2 (human) inhibition, absorbance primary screen; O95551; recombinant TDP2, T5PNP hydrolysis, p-nitrophenol absorbance 415 nm; actives 0.34% (n = 370,000); inhibition, % at 12.8 µM;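 active means inhibition above the mean of all tested compounds plus 3 SD, set per campaign, cut at about 25% in these data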
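Test system: Human TDP2 enzyme | Reagent: 5 mM T5PNP | Compound dosing: 12.8 µM single point, 1% DMSO | Incubation: Enzyme reaction with compound for 2 h at 37 °C | Technique: p-Nitrophenol epi absorbance | Read-out: % inhibition relative to enzyme-containing and enzyme-free wells | Benchmarks: High control without enzyme, low control DMSO plus TDP2 | Replicates: Singlicate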
LEDGF integ inh – blocks HIV-1 LEDGF/p75-dependent DNA integration; TR-FRET IN-LEDGF/p75 DNA integration, Eu/Cy5; inhibition, % at 3.7 µM; actives 0.64% (n = 370,000);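 active means inhibition above the screen-wide mean plus 3 SD, cut at about 13% in these data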;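 further: signal is the Cy5 over europium emission ratio at 671 and 618 nm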
MBD2 inh – inhibitors of human MBD2 binding to methylated oligonucleotide; Q9UBB5; inhibition, % at 4.4 µM; AID 686964; TR-FRET; actives 0.31% (n = 370,000); in the data active means inhibition above about 13%
Target sequence (Q9UBB5 whole entry, looked up): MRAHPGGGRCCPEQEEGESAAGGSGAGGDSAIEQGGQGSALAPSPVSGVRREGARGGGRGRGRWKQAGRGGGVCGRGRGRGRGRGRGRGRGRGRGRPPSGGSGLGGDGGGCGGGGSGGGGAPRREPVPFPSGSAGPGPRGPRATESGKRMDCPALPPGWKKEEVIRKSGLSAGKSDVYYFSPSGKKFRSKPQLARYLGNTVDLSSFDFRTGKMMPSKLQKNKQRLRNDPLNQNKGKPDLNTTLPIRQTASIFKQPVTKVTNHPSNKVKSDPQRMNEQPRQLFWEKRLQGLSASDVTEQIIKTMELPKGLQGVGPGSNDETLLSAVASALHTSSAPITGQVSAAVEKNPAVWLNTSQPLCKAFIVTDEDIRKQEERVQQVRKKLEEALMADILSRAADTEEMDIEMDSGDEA
NSD2 inh – NSD2 (human) methyltransferase inhibition; NSD2 peptide methylation, AlphaScreen, 120 min; inhibition, % at 12.5 µM; O96028; actives 0.54% (n = 310,000); in the data active means inhibition above about 50%
CASP6 VEID inh – blocks human caspase-6 cleavage activity; actives 0.53% (n = 350,000); inhibition, % at 12.5 µM; purified caspase-6, Z-VEID-R110 cleavage fluorescence;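 active means mean inhibition across replicates at least about 35%, with every replicate also reaching that limit, limit read from the data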
Target sequence (P55212 24-179 limits assumed): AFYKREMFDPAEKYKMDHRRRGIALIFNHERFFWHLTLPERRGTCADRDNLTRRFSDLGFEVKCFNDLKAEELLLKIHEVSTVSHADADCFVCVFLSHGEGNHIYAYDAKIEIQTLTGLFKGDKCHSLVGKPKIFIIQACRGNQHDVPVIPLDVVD
Target sequence (P55212 194-293 limits assumed): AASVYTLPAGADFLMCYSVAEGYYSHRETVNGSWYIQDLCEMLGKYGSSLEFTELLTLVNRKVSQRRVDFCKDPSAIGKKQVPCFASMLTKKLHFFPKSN
Each line names hits and unclear results; the compound was inactive in the other large screens. The list is not random: actives were taken first. Their share in the collection is about 1.8%.

COc1cccc(OCCOc2ccc(/C=C3\C(=N)N4N=C(S(C)(=O)=O)SC4=NC3=O)cc2OC)c1	none
CCC(=O)OC1(C)C(=O)C=C2C=C(CCCC(=O)OC)OC=C2C1=O (centres undefined)	LEDGF integ inh 15.8 (no result: NSD2 inh)
O=C(Cc1ccncc1)NCC[C@H]1CC[C@H](NC(=O)C2CCC2)[C@H](CO)O1	none (no result: UHRF1 binding, TDP2 inh, LEDGF integ inh, MBD2 inh, NSD2 inh)
COc1ccc(NC(=O)N2CC3(C2)CN(C(=O)CN2CCOCC2)[C@H](CO)c2[nH]c4cc(OC)ccc4c23)cc1	none (no result: UHRF1 binding, TDP2 inh, LEDGF integ inh, MBD2 inh, NSD2 inh)
O=C(C[C@H]1CC[C@@H]2[C@H](COC[C@@H](O)CN2CC2CCOCC2)O1)N1CCOCC1	none (no result: UHRF1 binding, TDP2 inh, LEDGF integ inh, MBD2 inh, NSD2 inh)
O=C(O)c1ccccc1C(=O)c1ccc(Sc2ccc(Cl)cc2)c([N+](=O)[O-])c1	UHRF1 binding 21
N#Cc1c(SCC(=O)Nc2ccc(Cl)cc2Cl)sc2c(O)cc(=O)[nH]c12	CASP6 VEID inh 40.4 (no result: NSD2 inh)
c1ccc(Cn2c(-c3ccccc3)nc3nc4ccccc4nc32)cc1	none (no result: CASP6 VEID inh)
O=C(C[C@H]1C[C@@H]2c3cc(NC(=O)C4CCC4)ccc3O[C@@H]2[C@@H](CO)O1)NCCc1ccccc1	none (no result: UHRF1 binding, TDP2 inh, LEDGF integ inh, MBD2 inh, NSD2 inh)
O=C(CCl)N1CCN(S(=O)(=O)c2ccc3ccccc3c2)CC1	CASP6 VEID inh 74.1 (no result: NSD2 inh)
O=C(Nc1ccc(N2CCN(C(=O)c3ccco3)CC2)cc1)c1ccc(Br)cc1	UHRF1 binding 70
CCOc1ccccc1NC(=O)CSc1n[nH]c(N)n1	CASP6 VEID inh 56.7
C/C(N)=C(/C#N)C(=O)CN1C(=O)NC(Cc2c[nH]c3ccccc23)C1=O (centres undefined)	CASP6 VEID inh 48.2
O=C(c1cccc(NS(=O)(=O)c2cccc(F)c2)c1)N1CCCC1	UHRF1 binding 21
Cc1ccc(S(=O)(=O)N(CC(=O)Nc2ccccc2C(=O)O)c2cccc(Cl)c2C)cc1	CASP6 VEID inh 47
CNc1ccc(Br)cc(C(=O)/C=C/c2cccc(OC)c2)c1=O	none (no result: CASP6 VEID inh)
COCCN(C(=O)CN1CCc2ccccc21)c1c(N)n(Cc2ccccc2)c(=O)[nH]c1=O	UHRF1 binding 41
S=C(NC1CCCCC1)N1CCN(Cc2ccccc2)CC1	UHRF1 binding 21
COc1ccc(CNC(=O)C2CCN(c3nnc(N4CCCC4=O)s3)CC2)cc1	UHRF1 binding 22.3 (no result: NSD2 inh)
Cc1coc2c1c(C)cc1oc(=O)c(CC(=O)NCC(=O)NCC(=O)O)c(C)c12	none
O=C1CCC(=O)N1c1ccc(-c2nc3sc4c(c3c(=O)o2)CCC4)cc1	none
C=C1[C@@H](C)CN[C@@H]1CCO	none (no result: NSD2 inh)
COCc1cn(CC[C@H]2CC[C@H](NC(=O)c3ccccc3)[C@H](CO)O2)nn1	none (no result: UHRF1 binding, TDP2 inh, LEDGF integ inh, MBD2 inh, NSD2 inh)
O=c1cc(-c2c(O)c3ccccc3n(Cc3ccccc3)c2=O)[nH][nH]1	CASP6 VEID inh 55.6
O=C(c1cccc(S(=O)(=O)N2CCOCC2)c1)N1CCCCCC1	UHRF1 binding 40 (no result: CASP6 VEID inh)
CCCNC(=O)[C@H]1[C@H](CO)[C@H]2Cn3c(ccc(-c4ccccc4)c3=O)[C@@H]1N2C(=O)CC	none (no result: UHRF1 binding, TDP2 inh, LEDGF integ inh, MBD2 inh, NSD2 inh)
CCOC(=O)c1[nH]c(C)c(C(=O)OCc2c(C)noc2C)c1C	UHRF1 binding 22 (no result: CASP6 VEID inh)
C#CCOc1ccc(/C=C2/C(=O)N(c3ccc(S(N)(=O)=O)cc3)N=C2C)cc1OC	CASP6 VEID inh 39.0
CN(C)CCN1C(=O)CCC2(C)C1=CCC1C2CCC2(C)C1CCC2(C)O (centres undefined)	UHRF1 binding 80.1
CCOc1ccc(-n2nnc3c(=O)n(CC(=O)Nc4cc(C)on4)cnc32)cc1	none
CO[C@H]1CN(C)C(=O)c2cc(NS(=O)(=O)c3ccc(Oc4ccccc4)cc3)ccc2OC[C@@H](C)NC[C@@H]1C	none (no result: UHRF1 binding, TDP2 inh, LEDGF integ inh, MBD2 inh, NSD2 inh)
CC(CNC(=O)CC[C@H]1O[C@@H](n2cnc3c(NC(=O)c4ccccc4)ncnc32)[C@H](O)[C@@H]1O)c1ccccc1 (some centres undefined)	UHRF1 binding 27 (no result: NSD2 inh, CASP6 VEID inh)
Cc1noc(C)c1S(=O)(=O)N(C)C[C@H]1Oc2ccc(NS(=O)(=O)c3ccccc3)cc2CC(=O)N([C@H](C)CO)C[C@H]1C	none (no result: UHRF1 binding, TDP2 inh, LEDGF integ inh, MBD2 inh, NSD2 inh)
COc1cccc(CN2CCc3[nH]c(=S)[nH]c(=O)c3C2)c1	CASP6 VEID inh 41.0
CCCC#Cc1ccc2c(c1)O[C@@H](CN(C)Cc1ccc3c(c1)OCO3)[C@H](C)CN([C@H](C)CO)S2(=O)=O	none (no result: UHRF1 binding, TDP2 inh, LEDGF integ inh, MBD2 inh, NSD2 inh)
Cc1[nH]cnc1CN1CCc2c(c3ccccc3n2C)C1=O	CASP6 VEID inh 81 (no result: NSD2 inh)
C[C@@H]1CCCCO[C@@H](CN(C)C(=O)CCC(F)(F)F)[C@@H](C)CN([C@H](C)CO)C(=O)c2cc(NS(=O)(=O)c3cn(C)cn3)ccc2O1	none (no result: UHRF1 binding, TDP2 inh, LEDGF integ inh, MBD2 inh, NSD2 inh)
C[C@H]1CN([C@@H](C)CO)S(=O)(=O)c2ccc(C#Cc3cccnc3)cc2O[C@@H]1CN(C)C(=O)Nc1ccc2c(c1)OCO2	UHRF1 binding 22 (no result: NSD2 inh)
COc1ccc(C(C)=O)cc1COC(=O)c1ccc2c(c1)OCCO2	none (no result: NSD2 inh)
COc1cc(CN2CCN(Cc3ccco3)CC2)cc(OC)c1	none
Cc1oc2c(c(C)cc3oc(=O)c(CC(=O)NCC(=O)NCC(=O)NCC(C)O)c(C)c32)c1C (centres undefined)	UHRF1 binding 65.4
CCCC#Cc1ccc2c(c1)O[C@@H](CN(C)Cc1ccc3c(c1)OCO3)[C@H](C)CN([C@@H](C)CO)S2(=O)=O	UHRF1 binding 21 (no result: NSD2 inh)
Cc1ccc(S(=O)(=O)NCC(=O)OCC(=O)Nc2cccc(S(=O)(=O)N3CCOCC3)c2)cc1	LEDGF integ inh 26.9
O=C(C[C@@H]1C=C[C@H](NC(=O)Nc2cc(F)ccc2F)[C@@H](CO)O1)Nc1ccc(-c2ccccc2)cc1	none (no result: UHRF1 binding, TDP2 inh, LEDGF integ inh, MBD2 inh, NSD2 inh)
CC(=O)N1CCOc2ccc(S(=O)(=O)NCc3ccc(F)cc3)cc21	CASP6 VEID inh 40
COc1ccc2c3c([nH]c2c1)[C@@H](CO)N(CC1CCOCC1)CC31CN(C(=O)c2ccc(F)cc2)C1	none (no result: UHRF1 binding, TDP2 inh, LEDGF integ inh, MBD2 inh, NSD2 inh)
CC(C)CN(CCNC(=O)CN1C(=O)COc2ccc(S(=O)(=O)N3CCOCC3)cc21)CC(C)C	none
O=C(CN1CCC(C(=O)c2ccc3c(c2)OCCO3)CC1)Nc1ccccc1C(F)(F)F	none
C=C1[C@H](C)CN[C@H]1CCO	CASP6 VEID inh 42.5 (no result: NSD2 inh)
CC=Cc1ccc2n(c1=O)C[C@H]1[C@H](CO)[C@@H](C(=O)NCc3ccccn3)[C@@H]2N1CCC (mixture of isomers)	none (no result: UHRF1 binding, TDP2 inh, LEDGF integ inh, MBD2 inh, NSD2 inh)
Cn1c(=O)cc(NCCc2ccccc2)[nH]c1=O	none (no result: CASP6 VEID inh)
CCOc1ccc(-n2cc(-c3ccccc3)c3c(SC(C)C(=O)OC)ncnc32)cc1 (centres undefined)	UHRF1 binding 22.4
CO[C@H]1CN(C)C(=O)c2cc(NS(C)(=O)=O)ccc2OC[C@H](C)N(Cc2nccs2)C[C@@H]1C	none (no result: UHRF1 binding, TDP2 inh, LEDGF integ inh, MBD2 inh, NSD2 inh)
Cc1c(C(=O)OCC(=O)N(CC(C)C)c2c(N)n(Cc3ccccc3)c(=O)[nH]c2=O)oc2ccccc12	CASP6 VEID inh 46
Cc1ccc(CNCc2cccnc2)s1	UHRF1 binding 26.2
Nc1ncnc(NCc2ccc(F)cc2)c1[N+](=O)[O-]	none
